These results are taken from ChEMBL document CHEMBL1150957, “DNA-damaging steroidal alkaloids from Eclipta alba from the suriname rainforest1” (J Nat Prod, 1998).

Values after ≈ are worked out from the molar mass of the structure shown.

Assay [1] has as its system Saccharomyces cerevisiae. The experiment in a line: Antifungal activity against Saccharomyces cerevisiae 1138. Type of assay: functional. The essentials:
(§1)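 Agar-well diffusion on mutant yeast lawns (1140 ise1 rad52; 1353 ISE+ rad52 top1; 1138 ise2 rad52). Stationary-phase YEPD cultures resuspended in 0.9% saline to 25% transmission at 600 nm, flooded onto YEPD agar with 0.8% Noble agar overlay, dried. Samples in DMSO-MeOH (1:1) added to 6-7 mm wells; nystatin control at 20 μg/mL; 30 °C, 36–48 h; IC12 (dose giving 12-mm zone) from dose–response curve.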

A further assay deals with Candida albicans. The experiment in a line: Antifungal activity against Candida albicans SC5314. The assay is classed as functional.
The test system of assay [2] is Saccharomyces cerevisiae. The experiment in a line: Antifungal activity against Saccharomyces cerevisiae Sc7. Type of assay: functional.
Assay [3] concerns Saccharomyces cerevisiae. The experiment in a line: Antifungal activity against Saccharomyces cerevisiae 1140. The assay is classed as functional. In outline: as §1
Assay [4] has as its system Saccharomyces cerevisiae. The experiment in a line: Antifungal activity against Saccharomyces cerevisiae 1353. Type of assay: functional. The essentials:
as §1

In another assay the test system is M109. In words: Cytotoxicity against mouse M109 cells. Type of assay: functional, cell-based.

With `C[C@H]1CCC([C@H](C)[C@H]2CC[C@H]3[C@@H]4CC=C5C[C@@H](O)CC[C@]5(C)[C@H]4CC[C@]23C)=NC1`, the IC12 in the assay on Saccharomyces cerevisiae [1] was 0.88 µg/mL; in the assay with Saccharomyces cerevisiae [3], 1.12 µg/mL; in the assay on Saccharomyces cerevisiae [4], 0.69 µg/mL. Further, the MIC against Candida albicans stood at 12.5 µg/mL (≈ 31.4 µM); against Saccharomyces cerevisiae [2] it was 6.25 µg/mL (≈ 15.7 µM).

`C[C@H](C1=NC[C@](C)(O)CC1)[C@H]1CC[C@H]2[C@@H]3CC=C4C[C@@H](O)CC[C@]4(C)[C@H]3CC[C@]12C`: the IC12 stood at 0.35 µg/mL in the assay on Saccharomyces cerevisiae [1], 2.5 µg/mL with Saccharomyces cerevisiae [3] and 4 µg/mL in the assay on Saccharomyces cerevisiae [4]. Moreover, the half-inhibitory concentration (IC50) in the assay on M109 worked out at 31.2 µg/mL (≈ 75.4 µM). The MIC was < 3.1 µg/mL against Candida albicans and 6.25 µg/mL (≈ 15.1 µM) in the assay with Saccharomyces cerevisiae [2].

Regarding `C[C@H]1CCC([C@H](C)[C@H]2CC[C@H]3[C@@H]4CC=C5[C@@H](O)[C@@H](O)CC[C@]5(C)[C@H]4CC[C@]23C)=NC1`, the IC12 amounted to 10 µg/mL in the assay on Saccharomyces cerevisiae [1], 23 µg/mL with Saccharomyces cerevisiae [3] and 24 µg/mL with Saccharomyces cerevisiae [4]. Besides, in the assay with M109, the half-maximal inhibitory concentration (IC50) was 10.5 µg/mL (≈ 25.4 µM). Further, the minimal inhibitory concentration (MIC) against Candida albicans was 400 µg/mL (≈ 967 µM); in the assay on Saccharomyces cerevisiae [2], 200 µg/mL (≈ 484 µM).

`C[C@H]1CCC([C@H](C)[C@H]2CC[C@H]3[C@@H]4CCC5=CC(=O)CC[C@]5(C)[C@H]4CC[C@]23C)=NC1`: the figures for the IC12 with Saccharomyces cerevisiae [1], in the assay with Saccharomyces cerevisiae [3] and with Saccharomyces cerevisiae [4] were 14 µg/mL, 45 µg/mL and 50 µg/mL, respectively. Besides, in the assay on M109, half-maximal inhibition (IC50) required 16.8 µg/mL (≈ 42.5 µM).

Turning to `C[C@H]1CCC([C@@H](C)[C@H]2CC[C@H]3[C@@H]4CC=C5[C@@H](O)[C@@H](O)CC[C@]5(C)[C@H]4CC[C@]23C)=NC1`, the figures for the IC12 in the assay on Saccharomyces cerevisiae [1], in the assay on Saccharomyces cerevisiae [3] and in the assay with Saccharomyces cerevisiae [4] were 12 µg/mL, 10 µg/mL and > 50 µg/mL, respectively. Inhibition in the assay on M109 was half-maximal at 15.5 µg/mL (≈ 37.5 µM) (IC50). The results for the minimal inhibitory concentration (MIC) in the assay on Candida albicans and against Saccharomyces cerevisiae [2] were 200 µg/mL (≈ 484 µM) and 100 µg/mL (≈ 242 µM), respectively.

Turning to `C[C@@H]1[C@H](O)[C@@H](C)/C=C/C=C/C=C/C=C/C=C/C=C/C=C/[C@H](O[C@@H]2O[C@H](C)[C@@H](O)[C@H](N)[C@@H]2O)C[C@@H]2O[C@](O)(C[C@@H](O)C[C@@H](O)[C@H](O)CC[C@@H](O)C[C@@H](O)CC(=O)O[C@H]1C)C[C@H](O)[C@H]2C(=O)O` [AMPHOTERICIN B], the values for the IC12 with Saccharomyces cerevisiae [1], with Saccharomyces cerevisiae [3] and in the assay on Saccharomyces cerevisiae [4] were 8.1 µg/mL, 15.6 µg/mL and 25 µg/mL, respectively. In addition, 7.5 µg/mL (≈ 8.12 µM) corresponded to half-maximal inhibition in the assay on M109 (IC50). Also, the figures for the MIC in the assay on Candida albicans and in the assay on Saccharomyces cerevisiae [2] were 1.6 µg/mL (≈ 1.73 µM) and 12.5 µg/mL (≈ 13.5 µM), respectively.

`Cc1cnc([C@H](C)[C@H]2CC[C@H]3[C@@H]4CC=C5C[C@@H](O)CC[C@]5(C)[C@H]4CC[C@]23C)c(O)c1` [ECLIPTALBINE]: the IC12 is 0.04 µg/mL with Saccharomyces cerevisiae [1], 0.7 µg/mL with Saccharomyces cerevisiae [3] and 0.4 µg/mL in the assay on Saccharomyces cerevisiae [4]. The IC50 in the assay on M109 is > 20 µg/mL. Besides, the minimal inhibitory concentration (MIC) against Candida albicans and against Saccharomyces cerevisiae [2] was 20 µg/mL (≈ 48.8 µM) throughout.

Regarding `CC(=O)N1CCN(c2ccc(OCC3COC(Cn4ccnc4)(c4ccc(Cl)cc4Cl)O3)cc2)CC1` (centres undefined) [KETOCONAZOLE], the IC12 with Saccharomyces cerevisiae [1] amounted to 2.5 µg/mL; with Saccharomyces cerevisiae [3], 4.8 µg/mL; with Saccharomyces cerevisiae [4], 9.4 µg/mL. The compound also gave an IC50 in the assay with M109 of 17 µg/mL (≈ 32 µM). Moreover, the MIC against Candida albicans is < 0.8 µg/mL; in the assay on Saccharomyces cerevisiae [2], 1.6 µg/mL (≈ 3.01 µM).

Regarding `C[C@H]1CC[C@@H]([C@@H](C)[C@H]2CC[C@H]3[C@@H]4CC=C5C[C@@H](O)CC[C@]5(C)[C@H]4CC[C@]23C)NC1` [VERAMILINE], the IC12 with Saccharomyces cerevisiae [1] came out at 3 µg/mL; in the assay on Saccharomyces cerevisiae [3], 3 µg/mL; with Saccharomyces cerevisiae [4], 4 µg/mL.

Take `C[C@H]1CCC([C@@H](C)[C@H]2CC[C@H]3[C@@H]4CC=C5C[C@@H](O)CC[C@]5(C)[C@H]4CC[C@]23C)=NC1` [VERAZINE]: the IC12 in the assay with Saccharomyces cerevisiae [1] was found to be 0.14 µg/mL; with Saccharomyces cerevisiae [3], 0.25 µg/mL; with Saccharomyces cerevisiae [4], 0.14 µg/mL. In the assay on M109, this compound showed an IC50 of 12.5 µg/mL (≈ 31.4 µM). Further, the MIC against Candida albicans was 25 µg/mL (≈ 62.9 µM); against Saccharomyces cerevisiae [2] it was 6.25 µg/mL (≈ 15.7 µM).

Broadly, the MIC is the least concentration at which growth counts as inhibited. High values mean a need for much substance, low ones inhibition by little substance. One may read the IC50 as the concentration at which inhibition is half-maximal.
